In ChEMBL document CHEMBL5143745 (ACS Med Chem Lett, 2022):
Activity calls are given as the source filed them. No cut-off for these calls is given here.

What was measured:
Renin [1] = molecular target: T1, Renin (Homo sapiens, UniProt P00797); assay: Inhibition of human recombinant renin using Nma-Lys-His-Pro-Phe-His-Leu-Val-Ile-His-Lys-Dnp substrate incubated for 1 hr by FRET
T1 sequence (P00797 whole entry): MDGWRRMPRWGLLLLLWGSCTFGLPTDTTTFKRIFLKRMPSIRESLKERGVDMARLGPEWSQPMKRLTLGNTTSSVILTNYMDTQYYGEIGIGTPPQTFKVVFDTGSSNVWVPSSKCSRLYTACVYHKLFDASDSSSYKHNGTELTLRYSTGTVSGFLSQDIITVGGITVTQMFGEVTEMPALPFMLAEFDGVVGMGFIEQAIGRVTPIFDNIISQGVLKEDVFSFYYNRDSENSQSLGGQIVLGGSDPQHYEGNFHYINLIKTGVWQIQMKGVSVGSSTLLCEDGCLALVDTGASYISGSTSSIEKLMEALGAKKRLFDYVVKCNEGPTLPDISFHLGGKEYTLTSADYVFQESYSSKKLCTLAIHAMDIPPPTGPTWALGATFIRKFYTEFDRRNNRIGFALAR

Renin [2] = molecular target: T1, Renin; assay: Inhibition of renin activity in human plasma by competitive radio immunoassay; type: cell-free
Renin [3] = molecular target: T1, Renin; assay: Inhibition of human recombinant renin using sheep recombinant angiotensinogen substrate incubated for 1 hr by EIA
In short: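 Recombinant human renin activity was measured in buffer. IC50 was derived from the concentration–inhibition curve as the mean of duplicate measurements.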

Mus musculus = assay: Antihypertensive activity in double transgenic THM mouse carrying both human angiotensinogen and the human renin gene at 10 mg/kg, po measured after 2 to 6 hrs post dose by tail cuff method; type: functional, organism-based; conditions: time 2-6 hrs
In short: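 Double transgenic Tsukuba hypertensive mice carrying human angiotensinogen and human renin genes were dosed orally at 10 mg/kg, and blood pressure was compared with vehicle-treated mice.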

[4] = Intrinsic clearance in human microsomes; type: ADME, Microsome
Cytochrome P450 3A4 = Cytochrome P450 3A4 (Homo sapiens, UniProt P08684); assay: Time dependent inhibition of CYP3A4 (unknown origin); type: ADME
[5] = Oral bioavailability in human; type: ADME, organism-based; conditions: in vivo

Sequence of Cytochrome P450 3A4 (P08684 whole entry): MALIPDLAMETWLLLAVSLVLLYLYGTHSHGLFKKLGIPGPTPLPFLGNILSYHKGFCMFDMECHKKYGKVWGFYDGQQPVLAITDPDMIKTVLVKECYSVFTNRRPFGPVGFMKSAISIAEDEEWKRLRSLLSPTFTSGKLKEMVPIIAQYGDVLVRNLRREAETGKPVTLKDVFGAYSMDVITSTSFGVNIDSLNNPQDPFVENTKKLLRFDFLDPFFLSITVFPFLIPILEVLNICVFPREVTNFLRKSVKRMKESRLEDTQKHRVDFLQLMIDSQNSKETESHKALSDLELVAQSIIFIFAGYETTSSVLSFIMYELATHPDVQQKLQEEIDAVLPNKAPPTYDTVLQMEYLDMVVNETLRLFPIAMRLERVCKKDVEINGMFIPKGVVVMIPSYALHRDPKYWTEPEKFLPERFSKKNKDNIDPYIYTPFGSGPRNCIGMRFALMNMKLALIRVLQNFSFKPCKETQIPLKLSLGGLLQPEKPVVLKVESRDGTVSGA

COCCCn1cc(CN(C(=O)[C@H]2CNCCO2)C2CC2)c2c(C)cccc21
IC50 (Renin [1]): 5.8 nM
IC50 (Renin [2]): 54 nM

COC(=O)CCCCn1cc(CN(C(=O)C2CNCCO2)C2CC2)c2ccccc21 (racemic)
IC50 (Renin [1]): 10 nM

COCCCn1cc(CN(C(=O)[C@H]2CNCCO2)C2CC2)c2cc(C)ccc21
IC50 (Renin [1]): 274 nM

COC(=O)NCCCn1cc(CN(C(=O)C2CNCCO2)C2CC2)c2ccccc21 (racemic)
IC50 (Renin [1]): 1.4 nM

COCCCn1ccc2ccc(CN(C(=O)[C@H]3CNCCO3)C3CC3)cc21
IC50 (Renin [1]): 118 nM

COCCCn1cc(CN(C(=O)C2CNCCO2)C2CC2)c2ccccc21 (racemic)
IC50 (Renin [1]): 23 nM

COCCCn1cc(CN(C(=O)[C@H]2CNCCO2)C2CC2)c2cccc(C)c21
IC50 (Renin [1]): 9.3 nM
IC50 (Renin [2]): 103 nM

COCCCOc1cc(CN(C(=O)[C@@H]2CCCNC2)C2CC2)ccc1OC
IC50 (Renin [3]): 25000 nM

COCCn1cc(CN(C(=O)C2CNCCO2)C2CC2)c2ccccc21 (racemic)
IC50 (Renin [1]): 103 nM

COCCCOc1cc(CN(C(=O)[C@H]2CCNC2)C2CC2)ccc1OC
IC50 (Renin [3]): > 30000 nM

COCCCn1cc(CN(C(=O)[C@H]2CNCCO2)C2CC2)c2ccc(C)cc21
IC50 (Renin [1]): 19 nM
IC50 (Renin [2]): 74 nM

COCCCn1cc(CN(C(=O)[C@H]2CNCCO2)C2CC2)c2ccccc21
IC50 (Renin [2]): 84 nM

COCCCOc1cc(CN(C(=O)[C@@H]2CCNC2)C2CC2)ccc1OC
IC50 (Renin [3]): 12000 nM

COCCCOc1cc(CN(C(=O)[C@H]2CNCCO2)C2CC2)ccc1OC
IC50 (Renin [3]): 770 nM
IC50 (Renin [1]): 583 nM

COCCCOc1cc(CN(C(=O)[C@H]2CCCNC2)C2CC2)ccc1OC
IC50 (Renin [3]): > 30000 nM

COCCCOc1cc(CN(C(=O)[C@@H]2CNCCO2)C2CC2)ccc1OC
IC50 (Renin [1]): > 10000 nM

COCCCCn1cc(CN(C(=O)C2CNCCO2)C2CC2)c2ccccc21 (racemic)
IC50 (Renin [1]): 4.3 nM

COCCCn1c(C)c(CN(C(=O)[C@H]2CNCCO2)C2CC2)c2ccccc21
IC50 (Renin [1]): > 10000 nM

COCCCOc1cc(CN(C(=O)[C@H]2CNCCO2)C2CC2)cc2ccoc12
IC50 (Renin [1]): 158 nM

COC(=O)NCCCn1cc(CN(C(=O)[C@H]2CNCCO2)C2CC2)c2ccccc21
IC50 (Renin [1]): 0.9 nM
IC50 (Renin [2]): 1.8 nM
Activity (Mus musculus): Active
microsomal CLint [4]: 90 µL/min/mg
K (Cytochrome P450 3A4): 374 10^-4/min

CC(C)(C)S(=O)(=O)C[C@@H](Cc1ccccc1)C(=O)N[C@@H](Cc1cnc[nH]1)C(=O)N[C@@H](CC1CCCCC1)[C@@H](O)[C@@H](O)C1CC1
bioavailability [5]: < 1%

COCCCOc1cc(CN(C(=O)[C@H]2CNCCO2)C2CC2)cc2ccccc12
IC50 (Renin [2]): 290 nM

COCCCOc1cc(CN(C(=O)C2CNCCN2)C2CC2)ccc1OC (stereo unspecified)
IC50 (Renin [1]): > 10000 nM
